Compounds with a hit are over-represented: about 2% of the library has one in this group of screens.
IMP-1 inhibitor: inhibitors of Pseudomonas aeruginosa IMP-1 metallo-beta-lactamase. inhibition, % at 5.6 µM. purified IMP-1, nitrocefin hydrolysis, epi-absorbance fluorescence. 290,000 tested, 0.45% active;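 active = inhibition above the mean plus 3 SD of all compounds in the same screening run, cut at about 4.5% in these data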;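 note: 0% = IMP-1 with DMSO and 100% = DMSO wells lacking enzyme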
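System: purified recombinant IMP-1 beta-lactamase. Medium: Zinc- and detergent-supplemented HEPES buffer, pH 7.1. Compound: one 5.6 µM dose […]. Schedule: 15 min preincubation plus 25 min reaction at 25 °C. Technique: Epi-absorbance fluorescence, 480 nm excitation, 530 nm emission.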
PvdQ acylase: P. aeruginosa PvdQ acylase inhibition; inhibition, % at 10 µM; 340,000 tested, 0.063% active; purified PvdQ acylase, fluorescence plate reader; AID 488965; in the data active = inhibition above about 30%, passing the limit was not always enough;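 note: 0% = vehicle neutral wells and 100% = reference inhibitor wells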
beta cell repl: inducers of beta-cell replication in MIN6 cells; MIN6 cells proliferation, ATPlite luminescence, 48 h; cells starved in 0.2% serum; 100% = growth in 10% serum; proliferation, % at 10 µM; 330,000 tested, 0.29% active;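 active = compounds whose signal lies at least 3.5 SD above the mean of all wells on their plate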;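 note: 0% = DMSO-treated cells in low-serum medium and 100% = 10% serum control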
HKDC1 inh: blocks human hexokinase HKDC1 activity; Q2TB90; inhibition, % at 20 µM; recombinant HKDC1, G6PDH/diaphorase resazurin coupled fluorescence; 340,000 tested, 0.16% active;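 active = inhibition above about 35% when tested at 20 µM, limit read from the data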;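 note: plate controls were DMSO wells with enzyme for no effect and DMSO wells lacking enzyme for full effect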
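Assay system: in-house recombinant HK5 (HKDC1) enzyme. Input: HKDC1 at 5 µg/mL. Medium: Tris pH 8.0 buffer with MgCl2, Tween-20, BSA, BME. Dosing: single 20 µM dose. Schedule: 90 min reaction incubation at room temperature, dark. Signal: resazurin-to-resorufin fluorescence via G6PDH and diaphorase coupling, 525/613 nm. Controls: DMSO-enzyme wells negative, buffer-substituted wells positive.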
ATG4B inh: ATG4B (human) cysteine protease inhibition; Q9Y4P1; ATG4B cleavage of LC3-PLA2, NBD-HPC fluorescence, 1 h; inhibition, % at 8.33 µM; 340,000 tested, 0.51% active; AID 504462; in the data active = inhibition above about 40%
Target sequence (Q9Y4P1 whole entry, looked up): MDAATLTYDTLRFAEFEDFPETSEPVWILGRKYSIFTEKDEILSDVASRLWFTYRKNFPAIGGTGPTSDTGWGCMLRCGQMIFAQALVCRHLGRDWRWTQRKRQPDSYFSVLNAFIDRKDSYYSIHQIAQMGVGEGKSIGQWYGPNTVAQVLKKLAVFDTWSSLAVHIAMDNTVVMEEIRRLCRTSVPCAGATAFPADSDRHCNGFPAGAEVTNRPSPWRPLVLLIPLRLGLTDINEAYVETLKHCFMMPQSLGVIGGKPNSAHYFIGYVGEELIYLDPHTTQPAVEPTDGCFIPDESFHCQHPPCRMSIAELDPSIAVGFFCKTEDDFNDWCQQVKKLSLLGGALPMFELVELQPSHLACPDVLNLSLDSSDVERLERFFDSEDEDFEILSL
VIM-2 inhibitor: blocks Pseudomonas aeruginosa VIM-2 metallo-beta-lactamase | purified VIM-2, nitrocefin hydrolysis, epi-absorbance fluorescence | inhibition, % at 5.6 µM | 290,000 tested, 0.89% active;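 active = inhibition above the mean of all tested compounds plus 3 SD, cutoff set per screening run, cut at about 7.5% in these data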;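 note: red hydrolysis product quenches plate fluorescence so inhibitors raise well fluorescence; 0% = enzyme with DMSO and 100% = DMSO without enzyme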
Active calls of the source: *; ? = inconclusive; . = no result given; ! = a repeat was not active.

SMILES	IMP-1 inhibitor	PvdQ acylase	beta cell repl	HKDC1 inh	ATG4B inh	VIM-2 inhibitor
Cc1cc2oc(=O)c(CC(=O)NCCCO)c(C)c2c2occ(C(C)(C)C)c12	-2.6	7.0	-3.5	0.2	-11.9	-1.8
O=C(O)c1cc(Cl)c(Cl)cc1C(=O)Nc1cccc2cccnc12	-3.4	-10.9	-4.5	19.8	24.7	9.1*
CSCCC(NC(=O)c1ccc(Cl)cc1)C(=O)OCC(=O)c1ccc[nH]1 (stereo not drawn)	-4.1	3.3	-3.5	11.3	25.1	-3.3
Cc1ccc(SCC(=O)NC(=O)Nc2ccc3c(c2)OCCO3)cc1C	0.2	-5.1	1.1	-10.7	27.1	0.0
Cc1cc(C)n2c(=S)[nH]nc2n1	-2.8	-5.2	-2.3	-1.9	0.0	10.7*
c1ccn2cc(-c3ccc4c(c3)OCCO4)nc2c1	-2.1	?	-6.0	5.2	-2.4	-2.6
CCOC(=O)c1c(C)nc2sc(C(=O)Nc3ccc(OC)cc3)c(N)c2c1-c1ccc(OC)cc1	-3.1	-10.0	-1.2	-4.0	-17.1	-1.8
COc1ccc(CNC(=S)N2CCN(Cc3ccccc3)CC2)cc1	-1.6	-7.7	-5.8	-6.9	-9.8	-2.5
COCCCn1c(C(=O)N2CCOCC2)cc2c(=O)n3ccccc3nc21	42.1*	-0.5	-2.6	-3.8	5.2	-0.4
N#CC(c1ccc(Cl)nn1)c1ccccc1Cl (stereo not drawn)	-2.6	108.2*	-2.7	1.0	-1.7	-5.2
CCOc1cc(C(N)=O)cc(Br)c1OC	4.6*	-6.4	4.5	-1.7	-4.7	1.8
CCOC(=O)/C(=C/C=C1\Sc2cc(C)c(C)cc2N1CC)C(C)=O	4.8*	-5.1	.	2.3	3.5	2.8
Cn1c(-c2c(N)n(CCc3ccccc3)c3nc4ccccc4nc23)nc2ccccc21	-3.5	-5.9	-5.4	-2.8	14.4	-3.3
Cc1cc(C)c2c(c1)/C(=N/NC(=O)c1ccc(O)cc1)CCC2	-2.9	-2.8	-0.8	-8.7	-20.9	-5.0
COc1cc2[nH]c(=O)n(CCC(=O)N3CCC(N4CCCCC4)CC3)c(=O)c2cc1OC	-1.8	-12.1	0.7	-0.7	-13.1	7.8*
COc1ccc(CCNC(=O)c2cc3c(=O)n4ccccc4nc3n(CCCN3CCOCC3)c2=N)cc1	-3.6	-0.3	0.0	-0.6	0.6	10.4*
CN(C)C1CCN(Cc2cc(COCc3ccccc3)c3cccnc3c2O)C1 (stereo not drawn)	.	-10.6	-5.6	-35.0	6.5	.
CCOC(=O)N1CCN(S(=O)(=O)c2ccc(OC)c(Cl)c2)CC1	-5.7	-6.9	-5.0	-7.2	2.2	-1.1
Oc1ccc(Cl)cc1-c1cc(-c2ccccc2Cl)[nH]n1	-0.2	8.5	-2.7	-6.3	34.6	-5.2
CCc1nn(CC(=O)NCCCN(C)Cc2ccccc2)c(=O)c2cc3sc(C)cc3n12	-1.2	-15.6	2.4	0.2	1.1	9.0*
O=C(Oc1cc2oc(=O)c3c(c2cc1Cl)CCCC3)c1cccs1	-2.5	-6.4	-3.5	18.8	21.0	0.3
Cc1ccc(NC(=O)c2c(-c3c(F)cccc3Cl)noc2C)cc1F	41.0*	10.3	-4.7	3.4	-18.9	6.6
Oc1ccc(/C=N/Nc2nn3cnnc3c3ccccc23)cc1	-4.2	-8.5	-3.9	-3.3	-1.3	8.8*
CCCCCCn1nc(C(=O)OCC(=O)NC2CCS(=O)(=O)C2)c2ccccc2c1=O (stereo not drawn)	-4.0	-5.0	-2.5	0.5	-13.6	-0.5
Cc1nc(N2CCN(C)CC2)c2c3c(sc2n1)CCCC3	-2.8	-4.2	-3.4	-2.8	1.1	2.2
SMILES	IMP-1 inhibitor	PvdQ acylase	beta cell repl	HKDC1 inh	ATG4B inh	VIM-2 inhibitor
O=[N+]([O-])c1cc(Cc2ccccc2)cc(C=Nc2ccc(N3CCOCC3)cc2)c1O	8.8*	-4.4	.	20.5	10.8	-3.8
O=C1c2ccccc2CN1Cc1ccccc1	-4.7	-7.9	-0.2	-0.5	2.5	-2.6
COc1ccccc1/C=C1\SC(=S)N(C(C(=O)O)c2ccccc2)C1=O (stereo not drawn)	-1.3	8.2	-2.9	1.5	9.8	9.4*
CCCC[n+]1ccn(-c2nc3ccccc3nc2[N-]S(=O)(=O)c2ccccc2)c1	-0.6	-8.5	1.9	11.8	-14.8	1.4
Cc1cccc(NC(=O)c2ccc(CN3CCc4ccccc4C3)cc2)c1C	-3.8	-8.9	-2.1	-8.7	-3.4	-2.5
CC(C)Cc1nnc(NC(=O)CCS(=O)(=O)c2ccc(Cl)cc2)s1	-2.4	-18.6	-5.8	-5.5	5.0	8.7*
COc1cc(NC(=O)CSc2ncnc3c2cnn3Cc2ccccc2)cc(OC)c1	4.5*	3.8	-5.4	-3.9	-10.4	-0.8
COc1ccc(Cl)cc1Nc1cc(C)nc2nc(C)nn12	-2.5	7.4	-2.3	2.3	3.0	10.0*
OCCC1CN(C2CCN(c3ccccc3)CC2)CCN1Cc1ccc(F)c(F)c1 (stereo not drawn)	-3.6	-9.7	-3.0	-1.7	11.8	-6.1
O=C(O[C@@H]1OC2COC(=O)c3cc(O)c(O)c(O)c3-c3c(cc(O)c(O)c3O)C(=O)O[C@@H]([C@H]1O)[C@@H]2O)c1cc(O)c(O)c(O)c1	8.8*	-7.4	.	7.2	13.6	-0.9
O=C(N/N=C/c1ccc(Br)s1)c1ccco1	-2.0	-6.5	-1.7	3.1	5.6	-1.4
O=C(/C=C(\O)c1ccc(Cl)cc1)C(=O)NNC(=O)C(O)(c1ccccc1)c1ccccc1	-4.8	-10.5	-3.7	5.4	42.1*	-4.7
O=Cc1coc2ccc3ccccc3c2c1=O	35.5*	-8.3	-5.1	18.2	38.2	2.7
COc1ccc(-c2cc3c(=O)n(CC(=O)NCCCc4ccccc4)ncn3n2)cc1	14.8*	-5.9	-1.5	-6.3	-20.6	-0.2
COc1cccc(C(=O)OCC(=O)NC(C)CCc2ccccc2)c1O (stereo not drawn)	-0.8	-4.5	-2.5	2.6	-12.1	-2.1
CCC(C)Sc1cc(C)c(C#N)c2nc3ccccc3n12 (stereo not drawn)	-2.3	-4.3	1.4	4.0	-8.2	10.1*
C#CCOC(=O)c1ccccc1C(=O)n1nnc2ccccc21	-4.4	-14.2	-1.4	-5.5	-5.3	-0.2
Cc1cc(C)cc(C(=O)OCC(=O)Nc2ncccn2)c1	.	-7.7	0.2	5.4	-4.5	.
CCOC(=O)c1c(C)cc(C)n2c1nc1ccccc12	-4.4	3.1	-0.4	-8.8	11.7	10.8*
Cc1ccc2nc(-c3ccc4c(c3)OCCO4)cn2c1	-2.9	90.8*	-6.4	3.3	-1.0	-1.5
Nc1nc(Nc2ccccc2)sc1C(=O)c1ccccc1	-2.8	-8.6	-2.0	3.3	0.2	0.4
COc1cccc2c1C(=O)c1ccc3ccccc3c1C2=O	12.7*	-10.6	-3.1	13.6	0.1	1.5
COc1cccc(/C=N/Nc2nn3cnnc3c3ccccc23)c1	-4.3	2.8	-2.5	4.8	-22.5	12.1*
